Measurements from different studies.
Protocols differ between the studies behind these lines.

CCCCCCCC(=O)N[C@@H](CCCCN)C(=O)N[C@@H](CCCCN)C(=O)N[C@@H](C)C(=O)N[C@@H](CC(C)C)C(=O)N[C@@H](CCCCN)C(=O)N[C@@H](CC(C)C)C(=O)N[C@@H](C)C(=O)N[C@@H](CCCCN)C(=O)N[C@@H](CCCCN)C(=O)N1CCC[C@H]1C(=O)N[C@@H](CC(C)C)C(=O)N[C@@H](CCCCN)C(=O)N[C@@H](CC(C)C)C(=O)N[C@@H](CC(C)C)C(=O)N[C@@H](CCCCN)C(N)=O — Cmax (female CD-1 mouse, blood; intravenous, 1 mg/kg, single dose): 441 ng/mL
COc1ccc2[nH]cc(CCNc3nccc(Nc4cccc5c4ccn5C)n3)c2c1 — Cmax (mouse, plasma; oral, 28.6 mg/kg): 406 ng/mL
C[C@]12CC[C@H](O)CC1=CC[C@@H]1[C@@H]2CC[C@]2(C)C(n3cnc4ccccc43)=CC[C@@H]12.Cl — Cmax (mouse, plasma; oral, 10 mg/kg): 10.5 ng/mL
Cc1cc(C)nc(Nc2ncc(C(=O)NCCc3c(C)[nH]c4ccccc34)cn2)c1 — Cmax (C57BL/6 mouse, plasma; intraperitoneal, 22 mg/kg): 1150 ng/mL
CN[C@H](CC(C)C)C(=O)N[C@H]1C(=O)N[C@@H](CC(N)=O)C(=O)N[C@H]2C(=O)NC3C(=O)N[C@H](C(=O)N[C@H](C(=O)NCCC[N+](C)(C)C)c4cc(O)cc(O)c4-c4cc3ccc4O)[C@H](O)c3ccc(c(Cl)c3)Oc3cc2cc(c3OC2OC(CO)C(O)[C@H](O)[C@@H]2O[C@H]2CC(C)(NCc3ccc(-c4ccc(Cl)cc4)cc3)[C@H](O)[C@H](C)O2)Oc2ccc(cc2Cl)[C@H]1O (some centres unmarked) — Cmax (mouse, plasma; intravenous, 50 mg/kg): 58900 ng/mL
C[C@]12CC[C@H](n3ccnc3)CC1=CC[C@@H]1[C@@H]2CC[C@]2(C)C(n3cnc4ccccc43)=CC[C@@H]12.Cl.Cl — Cmax (male CD-1 mouse, plasma; oral, 10 mg/kg): 1510 ng/mL
CCC[C@@](N)(CO)CCc1ccc(OCCCCCC(C)C)cc1 — Cmax (mouse, plasma; oral, 10 mg/kg): 161 nM
N#Cc1c(Oc2cccc(OS(=O)(=O)CCCC(F)(F)F)c2)cccc1C(F)(F)F — Cmax (mouse, plasma; oral, 5 mg/kg): 172 ng/mL
